Bioassay records deposited in PubChem by several laboratories.
L major viab: Leishmania major promastigote growth inhibition, primary screen; Leishmania major promastigotes, resazurin fluorescence viability; inhibition, % at 10 µM; 200,000 tested, 9% active; AID 1063, 2008; in the data active = inhibition above about 50%;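 note: promastigotes grown with compound for 44 hours at 28 °C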
HCT116 bCat-KO: primary screen for growth suppressors in beta-catenin knockout HCT116 cells (colon tumor, human); HCT116 beta-catenin knockout viability, CellTiter-Glo, 60 h; active compounds read low; viability, % at 10 µM; 140,000 tested, 1.5% active; AID 818, 2007;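 active = viability at or under a set limit, the compound median less 4 SD, cut at about 6% in these data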;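 note: 0% = Hyamine 1622 control at 20 µM and 100% = untreated cell control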
PTEN del growth: growth suppression of PTEN-null HCT116, primary screen, cell-based, CellTiter-Glo; HCT116 PTEN-null viability, 60 h; active compounds read low; viability, % at 10 µM; 140,000 tested, 1.2% active; AID 827, 2007;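 active = viability at or below a set limit, 4 SD under the median of all tested compounds, cut at about 3.7% in these data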;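 note: PTEN knockout HCT116 line with beta catenin targeted HCT116 as companion control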
TNAP inh no acc: human TNAP enzyme inhibitors, primary screen, biochemical, luminescent, no phosphate acceptor, uHTS | inhibition, % at 20 µM | purified TNAP, CDP-star luminescence, 30 min | Alkaline phosphatase, tissue-nonspecific isozyme (Homo sapiens), P05186 | 200,000 tested, 0.26% active | AID 1012, 2008;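 active = tissue-nonspecific alkaline phosphatase inhibition above about 50% at 20 µM in the single-dose screen, limit read from the data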;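 note: 0% = DMSO negative control and 100% = EDTA positive control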
Target sequence (P05186 whole entry, looked up): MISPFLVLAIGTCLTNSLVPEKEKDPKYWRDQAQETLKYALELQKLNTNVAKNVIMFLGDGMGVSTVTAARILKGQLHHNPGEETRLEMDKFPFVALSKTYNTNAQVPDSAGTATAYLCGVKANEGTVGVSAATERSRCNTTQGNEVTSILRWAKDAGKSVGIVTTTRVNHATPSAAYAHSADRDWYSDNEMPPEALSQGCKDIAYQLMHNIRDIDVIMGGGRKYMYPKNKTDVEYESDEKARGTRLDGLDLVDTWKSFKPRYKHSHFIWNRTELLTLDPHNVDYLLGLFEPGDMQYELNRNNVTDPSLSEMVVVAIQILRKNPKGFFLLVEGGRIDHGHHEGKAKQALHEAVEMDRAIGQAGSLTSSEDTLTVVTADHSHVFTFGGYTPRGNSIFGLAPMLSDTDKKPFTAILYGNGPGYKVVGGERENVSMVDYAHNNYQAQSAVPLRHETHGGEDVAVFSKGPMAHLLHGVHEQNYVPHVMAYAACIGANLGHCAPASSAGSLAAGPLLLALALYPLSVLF
TNAP act hiacc: TNAP activators at high phosphate acceptor level, primary screen, biochemical, luminescence, uHTS; activation factor at 20 µM; 200,000 tested, under 10 active; purified TNAP, CDP-star luminescence, 1 M DEA, 30 min; active compounds read high; 0 = EDTA background, 1 = DMSO-only activity;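 active = activation factor at least 2 at 20 µM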
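Test system – human TNAP · Doses – 20 µM single point · Incubation – 30 min, room temperature · Signal – luminescent substrate turnover signal · Read-out basis – activation factor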
TNAP inh hi DEA: human TNAP enzyme inhibitors, primary screen, biochemical, luminescent, high phosphate acceptor level, uHTS. AID 1135, 2008. 200,000 tested, 0.03% active. Alkaline phosphatase, tissue-nonspecific isozyme (Homo sapiens), P05186. purified TNAP, CDP-star luminescence, 1 M DEA. inhibition, % at 20 µM;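 active = over 50% inhibition of tissue-nonspecific alkaline phosphatase at 20 µM in the single-dose screen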;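 note: plate controls were DMSO wells for no effect and EDTA-quenched wells as full inhibition for full effect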
* marks the source's active call; other numbers are inactive results; / = no result shown. Shown are actives, neighbours in structure and some others; about 9.6% of the full set was active somewhere.

SMILES	L major viab	HCT116 bCat-KO	PTEN del growth	TNAP inh no acc	TNAP act hiacc	TNAP inh hi DEA
COC(=O)c1ccccc1Sc1ncnc2onc(C)c12	56.8*	/	/	-16.2	1.1	-6.6
N#C/C(=C/c1cn(CC(=O)O)c2ccccc12)C(=O)NCc1ccccc1	6.4	/	/	0.6	1.1	-5.7
Cn1c(-c2cc(Cl)ccc2O)nc2c1c(=O)[nH]c(=O)n2Cc1ccccc1	53.8*	/	/	-5.6	1	-2.3
O=C(CSc1nc2[nH]ncc2c(=O)[nH]1)N1CCCCC1	-1.9	89.3	85.4	-2.1	1	1.1
CC(NC(=O)N(Cc1ccccc1)Cc1ccc2c(c1)OCO2)(C(F)(F)F)C(F)(F)F	93.6*	95.3	87.8	-2.6	1	1.6
CC(C)CC(NC(=O)C(CC(C)C)NC(=O)C(Cc1ccc(OCc2ccccc2)cc1)NC(=O)OC(C)(C)C)C(N)=O (centres undefined)	2.4	/	/	-28.3	1.1	-10.0
CCCCNS(=O)(=O)c1ccc2nc(SCC(=O)c3ccccc3OC)[nH]c2c1	99.2*	65.9	66.1	-24.3	1	-3.8
COc1ccc(/C=C2/CC/C(=C\c3ccc(OC)c(OC)c3OC)C2=O)c(OC)c1OC	2.0	87.9	89.1	-0.3	0.9	9.6
CN(C)c1ccc(O)c2c1CC1CC3[C@@H](N(C)C)C(=O)C(C(N)=O)=C(O)[C@]3(O)C(=O)C1=C2O (some centres undefined)	83.4*	70.7	66.1	-2.3	1	2.9
Cc1cc(NS(=O)(=O)c2ccc(NC(=S)NC(=O)c3ccccc3)cc2)no1	65.7*	98.0	101.6	-47.8	1	-0.8
CCOc1ccc(NC(=O)CSc2ccccc2N)cc1	3.9	/	/	-2.2	1.1	-5.8
CC(=O)c1cccc(CN2CCN(CCc3ccccc3)C(CCO)C2)c1 (centres undefined)	67.6*	/	/	3.7	1	-0.4
Cc1ccc2[nH]c3c(c2c1)CCC3=O	-1.9	107.9	93.4	-9.0	1	-3.1
CCOc1ccc2nc(NC(=O)c3c([N+](=O)[O-])cnn3CC)sc2c1	62.6*	102.0	92.3	-3.5	1	-2.0
CNc1ccc(Br)cc(C(=O)/C=C/c2cccc(OC)c2)c1=O	56.6*	23.6	25.3	13.8	0.9	9.3
CC(=O)OCCCCON1C(=O)c2ccccc2C1=O	-1.9	98.4	94.9	-6.5	1	1.7
Cc1ccc2nc3c(cc(C(N)=S)c(=N)n3CCCOC(C)C)c(=O)n2c1	85.7*	52.3	36.1	3.6	1	2.9
CCOc1ccc(C(=O)NC(=S)Nc2ccc(N3CCCCC3)cc2)cc1[N+](=O)[O-]	99.3*	101.4	93.2	-12.2	1	-0.1
CC(C)(C)c1ccc(C(CC(=O)O)NC(=O)Cc2ccc(F)cc2)cc1 (centres undefined)	9.3	/	/	-2.2	1	-1.0
CN(Cc1ccc(F)cc1)Cc1nc(-c2cnccn2)no1	-6.5	/	/	-1.3	1.1	-5.7
Cc1sc2c(=O)n3c(nc2c1C(=O)NCCCN1CCOCC1)CCCCC3	24.1	107.3	1.5*	-12.6	1.1	-5.7
Cc1ccc(Nc2nc(-c3ccc(S(=O)(=O)N4CCOCC4)cc3)cs2)cc1	24.1	/	/	/	/	/
CC(C)c1cccc(C(C)C)c1NC(=O)Cn1c(=O)cnc2ccccc21	91.9*	78.0	87.7	-2.8	1	0.4
Cc1cc(C)c(S(=O)(=O)N2CCN(C(=O)c3cccs3)CC2)c(C)c1	61.9*	/	/	-9.2	1	0.6
Cc1c(C#N)sc(C(N)=O)c1C	-7.7	/	/	-6.8	1	-4.9
SMILES	L major viab	HCT116 bCat-KO	PTEN del growth	TNAP inh no acc	TNAP act hiacc	TNAP inh hi DEA
C/C(=N\NC(=O)C(C)Oc1ccc([N+](=O)[O-])cc1)c1ccccn1 (centres undefined)	99.7*	4.6*	6.4	-2.7	1	-0.1
C=CCc1ccc(OCCCCN2CCC(C)CC2)c(OC)c1	89.4*	74.0	84.9	-16.9	1	-0.8
CCNc1ccc(Br)cc(C(=O)/C=C/c2ccc3c(c2)OCO3)c1=O	32.9	29.6	32.1	4.6	1	2.0
Cc1cccc(NC(=S)N(Cc2cccs2)Cc2cc3cc(C)ccc3[nH]c2=O)c1	26.1	79.0	74.2	-10.4	1	1.7
COc1ccc(/C=C/C(=O)Nc2cc(S(=O)(=O)N3CCCCC3)ccc2N2CCCCC2)cc1OC	96.6*	99.2	93.9	-7.3	1.1	-6.7
O=C(Cn1cnc2cc([N+](=O)[O-])ccc2c1=O)NC(c1ccccc1)c1ccccc1	12.1	97.7	94.0	-13.4	1	0.8
COc1ccc(C2CC(c3ccccc3)=NN2C(=S)Nc2ccccc2)cc1 (centres undefined)	36.6	/	/	-8.4	1	-2.3
Cc1ccc(-c2nc3c(c(=O)[nH]c(=O)n3CC(C)C)n2CC(C)C)cc1[N+](=O)[O-]	23.9	/	/	-18.2	1	-4.0
Oc1ccc(Br)cc1C=Nc1ccc2c3c(cccc13)CC2	70.7*	58.6	63.8	-4.3	0.9	8.4
CN(C)c1ncc(C2=C(Cl)C(=O)C(N3CCCC3)=C(Cl)C2=O)s1	33.1	1.4*	1.6*	/	/	/
COc1ccc(-n2nccc2-c2nn(-c3cccc(OC)c3)c(=O)n(C)c2=O)cc1	6.5	88.1	89.0	-16.2	1	0.5
CC(C)CC(C(=O)O)N1C(=O)C2C3CC(C2C1=O)C1C(c2ccccc2)c2sc(=O)[nH]c2SC31 (centres undefined)	-1.7	91.1	97.8	-12.2	1	-3.3
O=C(Cn1ncc(Cl)c(Cl)c1=O)NCC1CCCCC1	28.3	1.8*	1.5*	-15.2	1	1.0
CCCc1nc2c(C)cc(C)cc2c(N)c1CC	98.0*	36.9	40.4	-15.5	1.1	-5.6
Cc1ccc(S(=O)(=O)NCCC(c2ccc(F)cc2)c2ccco2)cc1 (centres undefined)	56.3*	85.4	71.1	-15.9	1	0.0
O=C(Nc1ccccc1)c1ccc(NCC2CCCO2)c([N+](=O)[O-])c1 (centres undefined)	2.7	94.2	79.7	8.5	0.9	13.0
OC(COc1ccc(CNCc2cccnc2)cc1)CN1CCc2ccccc2C1 (centres undefined)	89.5*	/	/	-2.2	1	0.5
O=C(c1ccccc1F)N(Cc1ccc2c(c1)OCO2)Cc1cc2cc3c(cc2n2nnnc12)OCO3	87.5*	74.3	63.8	1.0	1	0.7
